# Experimental data as given in ChEMBL document CHEMBL5705892, “MK-2206, an allosteric Akt inhibitor, enhances antitumor efficacy by standard chemotherapeutic agents or molecular targeted drugs in vitro and in vivo” (Mol Cancer Ther, 2010).
# Calls of active or inactive are those of the source. No cut-off for these calls is given here.
# How the values were obtained:
# MDA-MB-468 [1] = assay: Synergistic antiproliferative activity against human MDA-MB-468 cells assessed as combination index at ED50 measured after 72 hrs in presence of lapatinib by celltiter-glo assay; format: functional
# Method in brief: (§1)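 Cells grown in RPMI 1640 with 10% heat-inactivated FBS at 37°C, 5% CO₂. Seeded at 2 to 3 × 10³ per well; drugs added 24 h later. […] Viability read as cellular ATP by CellTiter-Glo. CI calculated by Chou–Talalay from median-effect plots at ED50, ED75 and ED90.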
# SK-OV-3 = assay: Synergistic antiproliferative activity against human SK-OV-3 cells assessed as combination index at ED50 measured after 72 hrs in presence of lapatinib by celltiter-glo assay; format: functional
# NCI-H358 = assay: Synergistic antiproliferative activity against human NCI-H358 cells assessed as combination index at ED75 measured after 72 hrs in presence of erlotinib by celltiter-glo assay; format: functional
# NCI-H23 = assay: Synergistic antiproliferative activity against human NCI-H23 cells assessed as combination index at ED75 measured after 72 hrs in presence of erlotinib by celltiter-glo assay; format: functional
# HCC70 [2] = assay: Synergistic antiproliferative activity against human HCC70 cells assessed as combination index at ED75 measured after 72 hrs in presence of lapatinib by celltiter-glo assay; format: functional; method in brief: as §1
# MDA-MB-468 [3] = assay: Synergistic antiproliferative activity against human MDA-MB-468 cells assessed as combination index at ED75 measured after 72 hrs in presence of lapatinib by celltiter-glo assay; format: functional
# HCC70 [4] = assay: Synergistic antiproliferative activity against human HCC70 cells assessed as combination index at ED90 measured after 72 hrs in presence of lapatinib by celltiter-glo assay; format: functional; method in brief: as §1
# NCI-H292 = assay: Induction of apoptosis in human NCI-H292 cells assessed as increase in caspase-3/7 activity measured after 48 hrs in presence of erlotinib by caspase-glo 3/7 assay; format: functional, cell-based; conditions: dose <= 3.0 µmol/L
# Method in brief: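 Caspase-3/7 activity was measured by Caspase-Glo 3/7 and expressed as fold over DMSO vehicle control. The experiment was done twice.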
# [5] = biological target: RAC-alpha serine/threonine-protein kinase (Homo sapiens) (UniProt P31749); assay: Inhibition of AKT in human A-431 cells assessed as reduction in GSK3alpha/beta phosphorylation at S21/S9 residues at 5 umol/L measured after 5 hrs in presence of erlotinib by Western blot analysis; format: cell-based; conditions: dose 5.0 µmol/L
# RAC-alpha serine/threonine-protein kinase (Homo sapiens), sequence (P31749 whole entry): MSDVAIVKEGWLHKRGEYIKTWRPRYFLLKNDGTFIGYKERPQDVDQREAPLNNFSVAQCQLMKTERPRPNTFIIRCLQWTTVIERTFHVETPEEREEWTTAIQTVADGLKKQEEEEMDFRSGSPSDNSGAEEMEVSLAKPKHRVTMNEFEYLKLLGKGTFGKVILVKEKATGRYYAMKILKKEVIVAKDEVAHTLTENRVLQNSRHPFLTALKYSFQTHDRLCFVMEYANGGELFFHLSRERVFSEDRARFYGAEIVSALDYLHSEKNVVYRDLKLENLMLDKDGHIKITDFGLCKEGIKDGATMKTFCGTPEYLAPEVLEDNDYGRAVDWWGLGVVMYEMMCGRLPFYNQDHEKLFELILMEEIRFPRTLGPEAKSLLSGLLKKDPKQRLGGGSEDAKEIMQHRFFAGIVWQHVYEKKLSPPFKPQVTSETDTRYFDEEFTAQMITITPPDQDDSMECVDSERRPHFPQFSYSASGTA
# Method in brief: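 Cells were lysed in Tris-HCl pH 7.5, 150 mM NaCl, 1% Triton X-100 with protease and phosphatase inhibitors. Lysates were run on SDS-PAGE, transferred to nitrocellulose and probed with phospho-specific antibodies.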
# Mus musculus = assay: In vivo inhibition of AKT in human NCI-H292 cells xenografted mouse at 120 mg/kg, po administered as single dose measured after 12 hrs by immunoprecipitation assay; format: functional, organism-based
# [6] = Toxicity in human NCI-H292 cells xenografted CD-1 mouse assessed as death at 360 mg/kg, po administered once a week for 2 weeks starting 2 hrs post-erlotinib treatment and measured during compound dosing; format: organism-based; conditions: in vivo, 336 h
# Method in brief: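 NCI-H292 cells in 50% Matrigel/PBS injected s.c. into flank of female CD1-nude mice; dosing began after 2 wk at mean tumour 0.2 cm³, n = 5/group. […] Body weight and signs monitored; treatment ended day 16.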
# HCC1954 [7] = assay: Synergistic antiproliferative activity against human HCC1954 cells assessed as combination index at ED50 treated 24 hrs prior to lapatinib and measured after 72 hrs by celltiter-glo assay; format: functional; conditions: time 96 hrs
# HCC70 [8] = assay: Synergistic antiproliferative activity against lapatinib pretreated human HCC70 cells assessed as combination index at ED50 measured after 72 hrs by celltiter-glo assay; format: functional
# SK-BR-3 [9] = assay: Synergistic antiproliferative activity against lapatinib pretreated human SK-BR-3 cells assessed as combination index at ED50 measured after 72 hrs by celltiter-glo assay; format: functional
# SK-BR-3 [10] = assay: Synergistic antiproliferative activity against lapatinib pretreated human SK-BR-3 cells assessed as combination index at ED75 measured after 72 hrs by celltiter-glo assay; format: functional
# MDA-MB-468 [11] = assay: Synergistic antiproliferative activity against human MDA-MB-468 cells assessed as combination index at ED75 measured after 96 hrs in presence of lapatinib by celltiter-glo assay; format: functional
# HCC1954 [12] = assay: Synergistic antiproliferative activity against human HCC1954 cells assessed as combination index at ED90 treated 24 hrs prior to lapatinib and measured after 72 hrs by celltiter-glo assay; format: functional; conditions: time 96 hrs
# HCC1954 [13] = assay: Synergistic antiproliferative activity against lapatinib pretreated human HCC1954 cells assessed as combination index at ED90 measured after 72 hrs by celltiter-glo assay; format: functional
# BT-474 = assay: Synergistic antiproliferative activity against human BT-474 cells assessed as combination index at ED50 preincubated for 24 hrs followed by compound washout and subsequent docetaxel addition and measured after 72 hrs by celltiter-glo assay; format: functional
# Method in brief: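 Sequential schedule. Cells were seeded at 2 to 3 × 10³ per well in RPMI 1640 with 10% FBS and dosed 24 h after plating. They were exposed to the Akt inhibitor for 24 h, washed free of it, then given docetaxel for a further 72 h. Fixed concentration ratios spanned each agent's IC₅₀. ATP was read by CellTiter-Glo, and Chou–Talalay CI was calculated at ED50, ED75 and ED90.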
# BT-20 = assay: Synergistic antiproliferative activity against human BT-20 cells assessed as combination index at ED50 measured after 72 hrs in presence of docetaxel by celltiter-glo assay; format: functional; method in brief: as §1
# MDA-MB-468 [14] = assay: Synergistic antiproliferative activity against human MDA-MB-468 cells assessed as combination index at ED50 measured after 72 hrs in presence of docetaxel by celltiter-glo assay; format: functional; method in brief: as §1
# ZR-75-1 = assay: Synergistic antiproliferative activity against human ZR-75-1 cells assessed as combination index at ED75 measured after 72 hrs in presence of docetaxel by celltiter-glo assay; format: functional
# A2780 [15] = assay: Synergistic antiproliferative activity against human A2780 cells assessed as combination index at ED90 measured after 72 hrs in presence of 5-FU by celltiter-glo assay; format: functional
# Method in brief: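 Cells were seeded at 2–3 × 10³ per well in RPMI 1640 with 10% FBS. At 24 h, MK-2206 and the partner drug were added simultaneously at constant concentration ratios spanning each agent's IC₅₀, for 72 h. Growth was read as cellular ATP by CellTiter-Glo. CI was taken from median-effect plots of each agent alone and in combination (Chou–Talalay), at ED₅₀, ED₇₅ and ED₉₀.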
# NCI-H460 [16] = assay: Synergistic antiproliferative activity against human NCI-H460 cells assessed as combination index at ED50 measured after 72 hrs in presence of doxorubicin by celltiter-glo assay; format: functional
# NCI-H460 [17] = assay: Synergistic antiproliferative activity against human NCI-H460 cells assessed as combination index at ED90 measured after 72 hrs in presence of doxorubicin by celltiter-glo assay; format: functional
# A2780 [18] = assay: Cell cycle arrest in human A2780 cells assessed as increase in accumulation of cells at sub-G1 phase measured after 72 hrs in presence of doxorubicin by propidium iodide staining based flow cytometry; format: functional
# NCI-H1993 = assay: Induction of apoptosis in human NCI-H1993 cells assessed as fold induction of capsase-3/7 activity measured after 24 to 48 hrs in presence of gemcitabine by caspase-glo 3/7 assay; format: functional; conditions: time 24-48 hrs
smiles,measurement,setting,value
Cl.NC1(c2ccc(-c3nc4ccn5c(=O)[nH]nc5c4cc3-c3ccccc3)cc2)CCC1,CI50,MDA-MB-468 [1],0.42
same,CI50,SK-OV-3,0.07
same,CI75,NCI-H358,0.19
same,CI75,NCI-H23,0.46
same,CI75,HCC70 [2],0.28
same,CI75,MDA-MB-468 [3],0.25
same,CI90,HCC70 [4],0.2
same,Activity,NCI-H292,Dose-Dependent Effect
same,inhibition,[5],Active
same,inhibition,Mus musculus,Active
same,Activity,[6],Non-Toxic
same,CI50,HCC1954 [7],0.18
same,CI50,HCC70 [8],0.18
same,CI50,SK-BR-3 [9],0.18
same,CI75,SK-BR-3 [10],0.18
same,CI75,MDA-MB-468 [11],0.18
same,CI90,HCC1954 [12],0.18
same,CI90,HCC1954 [13],0.18
same,CI50,BT-474,1.6
same,CI50,BT-20,1
same,CI50,MDA-MB-468 [14],0.9
same,CI75,ZR-75-1,0.2
same,CI90,A2780 [15],0.53
same,CI50,NCI-H460 [16],0.27
same,CI90,NCI-H460 [17],0.17
same,Activity,A2780 [18],Dose-Dependent Effect
same,fold change (FC),NCI-H1993,1.2
